High-throughput results (PubChem)
Shown are actives, neighbours in structure and some others; about 4.1% of the full set was active somewhere.
ATG4B inhibitor = ATG4B protease inhibitors, primary screen, biochemical, fluorescence, uHTS. Cysteine protease ATG4B (Homo sapiens), Q9Y4P1. ATG4B cleavage of LC3-PLA2, NBD-HPC fluorescence, 1 h. inhibition, % at 8.33 µM. 0.51% of 340,000 active; in the data active = inhibition above about 40%
SMARCA2 act = SMARCA2 (BRM) function activators, primary screen, cell-based, luminescence, high throughput; MG213 cells, MMTV-luciferase reporter, dexamethasone, overnight; activation, % at 9.1 µM; AID 652017, 2013; 1% of 370,000 active; in the data active = activation above about 7.8%;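 note: 0% = vehicle wells and 100% = reference activator wells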
MC4R antagonist = MC4R antagonists of cAMP signaling, primary screen, cell-based, TR-FRET, antagonist arm of biased-ligand search | Melanocortin receptor 4 (Homo sapiens), P32245 | MC4R-expressing cells, MTII-stimulated cAMP, LANCE TR-FRET | inhibition, % at 6.5 µM | 0.48% of 360,000 active | AID 540295, 2011;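 active = inhibition above its plate's cutoff, the mean of tested wells on that plate plus 3 SD, cut at about 29% in these data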;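 note: 0% = Melanotan II alone and 100% = Melanotan II plus saturating MCL0020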
Target sequence (P32245 whole entry, looked up): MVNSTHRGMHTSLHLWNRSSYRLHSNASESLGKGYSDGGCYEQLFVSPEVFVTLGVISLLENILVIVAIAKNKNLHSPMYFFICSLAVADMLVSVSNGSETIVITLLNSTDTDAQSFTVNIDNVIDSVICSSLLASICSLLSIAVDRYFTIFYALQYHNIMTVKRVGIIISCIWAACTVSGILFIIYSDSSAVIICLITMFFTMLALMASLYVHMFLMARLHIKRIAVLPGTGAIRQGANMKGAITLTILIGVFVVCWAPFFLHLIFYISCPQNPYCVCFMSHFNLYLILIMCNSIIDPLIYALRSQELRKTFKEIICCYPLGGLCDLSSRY
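system = U2OS cells with stable human MC4R expression | also added = Melanotan II challenge after compound preincubation | dosing = one concentration, 6.5 µM nominal | incubation = compound 30 min, challenge 1 h, detection 1 h | measured by = TR-FRET with Eu-cAMP and labeled anti-cAMP, 671 nm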
MC4R ag barr = MC4R agonists recruiting beta-arrestin, primary screen, cell-based, luminescence, agonist arm of biased-ligand search | Melanocortin receptor 4 (Homo sapiens), P32245 | U2OS MC4R beta-arrestin complementation; percent of melanotan II response, DMSO zero | activation, % at 8.9 µM | 0.98% of 360,000 active | AID 540308, 2011;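 active = activation above a per-plate cutoff, the mean activation of sample wells on that plate plus 3 SD, cut at about 8% in these data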
MPTP inh = mitochondrial permeability transition pore inhibitors, primary screen, biochemical, isolated mouse mitochondria, absorbance; Ca2+ swelling absorbance, 30 min; inhibition, % at 10 µM; 1.4% of 360,000 active;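 active = inhibition of 50% or more, scaled per plate between neutral and stimulator controls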;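 note: 0% = DMSO wells given calcium and 100% = 1 mM EGTA wells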
SMARCA2 act conf = SMARCA2 (BRM) function activators, confirmation, cell-based, luminescence, triplicate. shares compounds with SMARCA2 act. MG213 cells, MMTV-luciferase with dexamethasone, overnight; MG213 cells expressing E1A, Rb sequestered; DMSO wells 0%, reference activator 100%. activation, % at 9.1 µM. 30% of 3,500 active;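 active = activation above its plate's cutoff, the mean activation of tested wells plus 3 SD, cut at about 7.9% in these data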
VP16 Luc act = GAL4-VP16 luciferase reporter activation, counter-screen for SMARCA2 (BRM) activator project, cell-based, pG5luc, luminescence, high throughput. shares compounds with SMARCA2 act. HEK293 GAL4-VP16 pG5luc reporter; scaled: DMSO wells 0%, SAHA wells 100%. activation, % at 9.1 µM. 41% of 3,500 active. AID 686939, 2013;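 active = activation above the solvent-only control well mean plus 3 SD, averaged across control plates, cut at about 5.2% in these data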
Starred values were filed as active, the others as inactive; x = no result given.

SMILES | ATG4B inhibitor | SMARCA2 act | MC4R antagonist | MC4R ag barr | MPTP inh | SMARCA2 act conf | VP16 Luc act
Nc1ccc(S(=O)(=O)NC2(C(F)(F)F)NC(=O)N(Cc3ccccc3)C2=O)cc1 (stereo unspecified) | 7 | 8.0* | 11 | 2 | 0 | -5 | 0
Cc1cc2[nH]c3c(c[n+](C)c4ccccc34)c2cc1C | 8 | 112* | 17 | 4 | -3 | -16 | -1
COc1ccc(NC(=O)CN(C)C(=O)CCc2ccccc2)cc1 | 5 | -1 | -1 | -1 | 0 | x | x
CCOC(=O)CC[C@H]1CC[C@]2(CCCN(C(=O)C3CCCC3)C2)O1 | x | -4 | x | x | x | x | x
COc1ccc(-c2cc(NC=O)c3ncc(-c4cccc(C(=O)NCCN(C)C)c4)n3c2)cc1 | x | 8.0* | -15 | 2 | -1 | 11* | 0
CCOC(=O)/C(C#N)=C/c1c(N2CCN(c3ccccc3)CC2)nc2ccccn2c1=O | 14 | 9.9* | 3 | -1 | -1 | 7 | 4
CCOC(=O)Cc1nc(N2CCN(C(=O)C3CCCO3)CC2)c2c(C)c(C(=O)OCC)sc2n1 (stereo unspecified) | x | 11* | x | x | x | 2 | 1
COC(=O)[C@]1(CNC(=O)C(C)(C)C)CC(=O)N(C)[C@@H]1c1ccccc1 | x | -2 | x | x | x | x | x
C/C(=N\NC(=S)NCc1ccccc1)c1cccs1 | 2 | 8.1* | -5 | 1 | 1 | 2 | 1
CCN1CCN(c2ccc(S(=O)(=O)N3CCCCC3)cc2NC(=O)/C=C/c2ccc(OC(F)F)cc2)CC1 | -7 | 0 | 8 | 0 | 9 | x | x
COC(=O)[C@H](CC(C)C)N1Cc2nnn(Cc3ccc(C)cc3)c2-c2cc(F)ccc2S1(=O)=O | x | -1 | x | x | x | x | x
O=C(CCc1ccccc1)N[C@H]1[C@H](OCc2ccccc2)CCC[C@@]12C(=O)N(Cc1ccccc1)c1ccc(-c3ccccn3)cc12 | x | 1 | x | x | x | x | x
COc1cccc(C2C(C(=O)OC(C)C)=C(C)Nc3ncnn32)c1 (stereo unspecified) | 2 | 8.2* | 8 | -1 | 1 | 1 | 1
COc1ccccc1OCC(=O)NCC1CCCCC1 | -8 | -1 | -2 | -2 | 3 | x | x
CC(C)[C@H](NC(=O)CC1CCCC1)C(=O)N1CCC[C@H]1C(=O)NCc1ccccc1 | x | 1 | x | x | x | x | x
COCCCNC(=O)c1ccc2c(=O)n(Cc3ccc4c(c3)OCO4)c(=S)[nH]c2c1 | -13 | -1 | 6 | 1 | 6 | x | x
CCOc1ccc(-n2c(SCC(=O)Nc3ccc(S(=O)(=O)Nc4nccs4)cc3)nnc2-c2ccco2)cc1 | x | -4 | x | x | x | x | x
COc1cc2c(c(OC)c1OC)C1(CCCCC1)CC2NCC=C(C)C (stereo unspecified) | x | -1 | x | x | x | x | x
Cc1c[nH]c2cccc(-c3c(Cl)cccc3Cl)c12 | x | 5 | x | x | x | x | x
CCOC(=O)Cc1nn(Cc2ccc(Cl)cc2)c(=O)c2ccccc12 | 12 | 8.8* | -4 | -2 | 0 | -4 | 1
O=C(NC1CCCCCC1)C1CCN(S(=O)(=O)N2CCC3(CC2)OCCO3)CC1 | -4 | 9.9* | 3 | -1 | 0 | -2 | 2
O=C(Nc1ccc(-c2cn3ccccc3n2)cc1)c1cccs1 | -4 | 8.1* | 2 | -3 | 1 | 28* | 14*
O=C(NN1CCOCC1)c1ccc(Cl)c([N+](=O)[O-])c1 | -3 | 10* | 0 | -2 | 0 | 0 | 1
Cc1ccccc1C(=O)N[C@H](C(=O)N1CCC[C@H]1C(=O)NCc1ccccc1)c1ccccc1 | x | 2 | x | x | x | x | x
COC(=O)CSc1nnc(-c2ccc(NS(=O)(=O)c3c(C(C)C)cc(C(C)C)cc3C(C)C)cc2)o1 | x | -4 | x | x | x | x | x
SMILES | ATG4B inhibitor | SMARCA2 act | MC4R antagonist | MC4R ag barr | MPTP inh | SMARCA2 act conf | VP16 Luc act
O=C(Nc1cccnc1)c1cc(-c2cc(Cl)ccc2O)n[nH]1 | -9 | 11* | -11 | 2 | 46 | 9.6* | 9.9*
CCN(/C=N/c1sc2c(c1C#N)CCCCC2)CC | 2 | 8.0* | 5 | 2 | 0 | 8.7* | 7.7*
COc1cccc(-c2cc(NC=O)c3ncc(-c4ccc(OC)c(OC)c4)n3c2)c1 | x | 12* | -29 | 4 | 0 | 11* | 5
O=C(CCC(=O)c1cccs1)NC(c1ccccc1)c1ccccc1 | -4 | 9.0* | 11 | 1 | 0 | -1 | 0
Cc1ccc2nc3c(cc(C(=O)NCC4CCCO4)c(=N)n3C3CCCC3)c(=O)n2c1 (stereo unspecified) | -7 | 8.8* | -6 | 1 | 0 | -1 | 1
COc1cc(/C=N/Nc2nc3ccccc3s2)cc([N+](=O)[O-])c1O | -7 | -4 | 17 | 1 | 5 | x | x
CC(C)C(C(=O)NCc1ccccc1)N1CCN(CCN2CCOCC2)CC1 (stereo unspecified) | x | -4 | x | x | x | x | x
CCOc1ccc(S(=O)(=O)N2CCC(C(=O)NCc3ccccc3CN3CCCC3)CC2)cc1 | 1 | 12* | 3 | 0 | -3 | -2 | 1
C=CCOc1ccc(/C=N/NC(=O)CC(=O)NC2CCCCC2)cc1 | -15 | 2 | 6 | -1 | 0 | x | x
Cc1ccc(-c2cc(C(=O)NN=Cc3sccc3C)[nH]n2)cc1C | x | -5 | x | x | x | x | x
COCCNC(=O)C1(C)C=CC2(CCCCC2)N1C(=O)c1ccccc1 (stereo unspecified) | 4 | 1 | 7 | 1 | 0 | x | x
N/C(=N\OC(=O)c1ccc2c(c1)OCO2)c1cccc([N+](=O)[O-])c1 | -3 | 9.9* | -5 | -1 | 0 | 12* | 9.4*
Cc1c(C(N)=O)sc2nc(-c3ccccc3)cn12 | 2 | 9.9* | -1 | -1 | -1 | 5 | 13*
CCCCNC(=S)NNC(=O)c1csc(C)c1CC | -1 | 8.3* | 5 | -1 | 1 | -2 | 2
O=C(OCc1cn(Cc2ccc(F)c(F)c2)nn1)N1CCOCC1 | x | -3 | x | x | x | x | x
C/C(CC(=O)Nc1ccc(Cl)cc1C(F)(F)F)=N\NC(=O)c1cccs1 | -11 | 10* | -9 | 2 | 2 | 4 | 3
O=c1c2ccccc2sc2ccccc12 | -12 | 8.5* | -1 | -1 | 0 | 7 | 5.9*
COc1cccc(CNC(=O)[C@H]2CCCN2C(=O)[C@H]2CCCN2C(=O)c2ccccc2)c1 | x | 0 | x | x | x | x | x
Cc1cc(C)c(NC(=O)COC(=O)c2cccc3c2C(=O)c2ccccc2C3=O)c(C)c1 | -4 | -3 | 9 | -2 | 1 | x | x
COc1ccc(-c2nnc(SCC(=O)Nc3ccc(S(=O)(=O)Nc4cc(C)nc(C)n4)cc3)n2-c2ccc(OC)cc2)cc1 | x | 10* | x | x | x | 0 | 0
O=C(OC1CCOC1=O)c1ccc2ncsc2c1 (stereo unspecified) | -10 | 12* | -10 | 0 | 0 | 0 | 0
COC(=O)C1=C(C)N(Cc2ccccc2C(F)(F)F)C(=NCc2cccc(C(F)(F)F)c2)NC1c1ccc(F)cc1 (stereo unspecified) | x | -3 | x | x | x | x | x
CCCN(CCC)CCCNC(=S)Nc1ccc2nc(N3CCCC3)cc(C)c2c1 | -11 | 15* | 6 | -4 | 1 | 16* | -1
O=c1c(-c2ccc(F)cc2)coc2cc(O)ccc12 | -15 | 12* | 1 | 1 | 1 | 5 | 11*
